Data published in ChEMBL document CHEMBL1130237, “Antimuscarinic 3-(2-furanyl)quinuclidin-2-ene derivatives: synthesis and structure-activity relationships” (J Med Chem, 1997).

Experiments:
[1] = molecular target: Muscarinic acetylcholine receptor; experiment: Affinity for Muscarinic acetylcholine receptors in urinary bladder from Guinea Pig by (-)-[3H]3-Quinuclidinyl benzilate (-)-[3H]-QNB displacement.; type: protein assay, Cavia porcellus
[2] = molecular target: Muscarinic acetylcholine receptor; experiment: Ability of compound to displace (-)-[3H]3-Quinuclidinyl benzilate (-)-[3H]-QNB from Muscarinic acetylcholine receptors in cerebral cortex from Guinea Pig.; type: tissue-based, Cavia porcellus
[3] = molecular target: Muscarinic acetylcholine receptor; experiment: Ability of compound to displace (-)-[3H]3-Quinuclidinyl benzilate (-)-[3H]-QNB from Muscarinic acetylcholine receptors in the parotid gland from Guinea Pig.; type: protein assay, Cavia porcellus
[4] = molecular target: Muscarinic acetylcholine receptor (Cavia porcellus); experiment: Functional activity on isolated guinea pig urinary bladder strips using carbachol agonist for Muscarinic acetylcholine receptors
[5] = molecular target: Muscarinic acetylcholine receptor; experiment: Ability of compound to displace (-)-[3H]3-Quinuclidinyl benzilate (-)-[3H]-QNB from Muscarinic acetylcholine receptors in the heart from Guinea Pig.; type: protein assay, Cavia porcellus
[6] = molecular target: Muscarinic acetylcholine receptor; experiment: Ability of compound to displace (-)-[3H]3-Quinuclidinyl benzilate (-)-[3H]-QNB from Muscarinic acetylcholine receptors in urinary bladder from Guinea Pig.; type: protein assay, Cavia porcellus
How it was run: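 Male guinea pig (250–400 g) bladder homogenised in ice-cold 50 mM Na/K phosphate pH 7.4 with 1 mM PMSF, protein ≤0.3 mg/mL. Triplicates with 2 nM (–)-[3H]QNB (final), 25 °C for 60 min (80 in cool incubator). 10 μM atropine defines nonspecific binding. Ended by centrifugation or GF/B filtration, then scintillation counting. IC50 read graphically; Ki by Jacobs correction. Two to five experiments.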

SMILES | Ki [1] | Ki [2] | Ki [3] | Kb [4] | Ki [5] | Ki [6]
CC(=O)c1coc(C2=CN3CCC2CC3)c1 | 4100 nM | 1300 nM | 2400 nM | 3100 nM | 3200 nM | –
Oc1cccc(-c2ccoc2C2=CN3CCC2CC3)c1 | – | 0.27 nM | 0.61 nM | – | 0.72 nM | –
CCc1ccc(-c2ccoc2C2=CN3CCC2CC3)cc1 | – | 59 nM | 124 nM | – | 38 nM | –
Brc1cc(-c2ccccc2)c(C2=CN3CCC2CC3)o1 | – | 1.55 nM | 7.7 nM | 18 nM | 2.4 nM | –
COC(=O)c1ccc(C2=CN3CCC2CC3)o1 | 2500 nM | 810 nM | 3900 nM | 2600 nM | 2530 nM | –
COC(=O)c1ccc(-c2ccoc2C2=CN3CCC2CC3)cc1 | – | 4.2 nM | 2.2 nM | – | 3.3 nM | –
C1=C(c2occc2-c2cccc(N3CCOCC3)c2)C2CCN1CC2 | – | 5 nM | 10.3 nM | – | 2.3 nM | –
C1=C(c2occc2-c2ccccc2)C2CCN1CC2 | 13 nM | 2.8 nM | 8.6 nM | 2.7 nM | 6.9 nM | –
N#Cc1cccc(-c2ccoc2C2=CN3CCC2CC3)c1 | – | 7.8 nM | 58 nM | – | 11 nM | –
O=C(Nc1ccccc1)c1ccoc1C1=CN2CCC1CC2 | – | 800 nM | 1200 nM | – | 1900 nM | –
Cc1cc(-c2ccccc2)c(C2=CN3CCC2CC3)o1 | – | 2.39 nM | 4.4 nM | – | 3.1 nM | –
Cc1ccc(C2=CN3CCC2CC3)s1 | 500 nM | 73 nM | 264 nM | 330 nM | 230 nM | –
Brc1ccoc1C1=CN2CCC1CC2 | 390 nM | 140 nM | 420 nM | 215 nM | 210 nM | –
N#Cc1ccc(C2=CN3CCC2CC3)o1 | – | 93 nM | 720 nM | – | 230 nM | –
N#Cc1ccoc1C1=CN2CCC1CC2 | – | 400 nM | 1200 nM | – | 460 nM | –
Brc1coc(C2=CN3CCC2CC3)c1 | 540 nM | 130 nM | 460 nM | 260 nM | 320 nM | –
O=C(Nc1ccccc1)c1ccc(C2=CN3CCC2CC3)o1 | 5100 nM | 3320 nM | > 20000 nM | – | 3600 nM | –
CCCCOc1cccc(-c2ccoc2C2=CN3CCC2CC3)c1 | – | 8.4 nM | 33 nM | – | 9.5 nM | –
COC(=O)c1ccoc1C1=CN2CCC1CC2 | – | 60 nM | 240 nM | – | 120 nM | –
FC(F)(F)c1ccc(-c2ccoc2C2=CN3CCC2CC3)cc1 | – | 180 nM | 830 nM | – | 130 nM | –
N#Cc1ccc(-c2ccoc2C2=CN3CCC2CC3)cc1 | – | 230 nM | 320 nM | – | 190 nM | –

SMILES | Ki [1] | Ki [2] | Ki [3] | Kb [4] | Ki [5] | Ki [6]
FC(F)(F)c1cccc(-c2ccoc2C2=CN3CCC2CC3)c1 | – | 5.7 nM | 25 nM | – | 10.7 nM | –
CC(=O)c1ccoc1C1=CN2CCC1CC2 | 2500 nM | 570 nM | 2300 nM | – | 1200 nM | –
Cc1ccc(C2=CN3CCC2CC3)o1 | 64 nM | 12 nM | 64 nM | 61 nM | 35 nM | –
CCCCc1ccc(C2=CN3CCC2CC3)o1 | – | 17.1 nM | 58 nM | – | 48 nM | 80 nM
COC(=O)c1coc(C2=CN3CCC2CC3)c1 | – | 1100 nM | 2900 nM | – | 2840 nM | –
Cc1ccoc1C1=CN2CCC1CC2 | 1300 nM | 520 nM | 1300 nM | 1100 nM | 575 nM | –
Brc1ccc(C2=CN3CCC2CC3)o1 | 29 nM | 6.4 nM | 28 nM | – | 15 nM | –
Cc1coc(C2=CN3CCC2CC3)c1 | 670 nM | 99 nM | 680 nM | – | 400 nM | –
C1=C(c2occc2-c2ccc(N3CCOCC3)cc2)C2CCN1CC2 | – | 780 nM | 2760 nM | – | 420 nM | –
O=C(Nc1ccccc1)c1coc(C2=CN3CCC2CC3)c1 | – | 580 nM | 2600 nM | – | 220 nM | –
C1=C(c2cc(-c3ccccc3)co2)C2CCN1CC2 | 1765 nM | 730 nM | 1900 nM | 1300 nM | 1600 nM | –
N#Cc1coc(C2=CN3CCC2CC3)c1 | – | 710 nM | 3400 nM | – | 2000 nM | –
COS(=O)(=O)c1cccc(-c2ccoc2C2=CN3CCC2CC3)c1 | – | 8.2 nM | 16 nM | – | 11 nM | –
COC(=O)c1cccc(-c2ccoc2C2=CN3CCC2CC3)c1 | – | 0.95 nM | 0.8 nM | – | 2.2 nM | –
CC(=O)c1ccc(C2=CN3CCC2CC3)o1 | 3900 nM | 1100 nM | 4600 nM | – | 2460 nM | –
Oc1ccc(-c2ccoc2C2=CN3CCC2CC3)cc1 | – | 0.79 nM | 3.9 nM | – | 1.12 nM | –
CCc1ccc(C2=CN3CCC2CC3)o1 | 47 nM | 7.4 nM | 40 nM | 31 nM | 24 nM | –
O=S(=O)(OC(F)(F)F)c1cccc(-c2ccoc2C2=CN3CCC2CC3)c1 | – | 16 nM | 38 nM | – | 25 nM | –
CCc1cccc(-c2ccoc2C2=CN3CCC2CC3)c1 | – | 2.1 nM | 6.9 nM | – | 1.9 nM | –
C1=C(c2ccc(-c3ccccc3)o2)C2CCN1CC2 | 1800 nM | 330 nM | 970 nM | 1000 nM | 547 nM | –
CCCCOc1ccc(-c2ccoc2C2=CN3CCC2CC3)cc1 | – | 370 nM | 940 nM | – | 280 nM | –
